Calls of active or inactive are those of the source. No cut-off for these calls is given here.
Assays:
Mus musculus [1] = test: Analgesic activity in Albino Swiss CD-1 mouse assessed as increase in pain response latency administered at 4 mg/kg, ip treated up to 90 mins prior to tet by hot plate assay; format: functional, organism-based
Summary of the method: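 Adult male Albino Swiss CD-1 mice (18−25 g), 6−12 per group, each used once. Drug given ip suspended in 1% aqueous Tween 80; vehicle controls received Tween 80. Mice were put back on the hot plate at 15, 30, 45, 60 and 90 min after dosing, and latency to pain reaction was recorded. Data are means ± SEM, analysed by ANOVA with post hoc tests.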

Mus musculus [2] = test: Anticonvulsant activity in Albino Swiss CD-1 mouse assessed as protection against maximal electroshock-induced seizures at 100 mg/kg, ip pretreated up to 2 hrs followed by 50 Hz current induction for […] relative to control; format: functional
Mus musculus [3] = test: Anticonvulsant activity in Albino Swiss CD-1 mouse assessed as protection against 6 Hz current-induced seizure at 100 mg/kg, ip pretreated up to 2 hrs followed by 6 Hz current induction for 3 secs relative to control; format: functional
Mus musculus [4] = test: Anticonvulsant activity in Albino Swiss CD-1 mouse assessed as protection against maximal electroshock-induced seizures by measuring time to peak effect at 100 mg/kg, ip pretreated up to 2 hrs followed by 50 Hz current induction for […]; format: functional
[5] = Neurotoxicity in ip dosed Albino Swiss CD-1 mouse assessed as induction of motor impairment measured up to 60 secs by chimney test; format: toxicity, organism-based; settings: in vivo
Summary of the method: (§1)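 Acute neurological toxicity after ip dosing (1% Tween 80 suspension) was assessed in the mouse chimney test. TD50 with 95% confidence limits was derived by probit analysis. Protective index is TD50 from the chimney test divided by ED50 from the MES, scPTZ or 6 Hz test.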

Mus musculus [6] = test: Protection index, ratio of TD50 for neurotoxicity in ip dosed Albino Swiss CD-1 mouse to ED50 for ip dosed Albino Swiss CD-1 mouse model of 6 Hz-induced siezures; summary of the method: as §1
Mus musculus [7] = test: Anticonvulsant activity in ip dosed Albino Swiss CD-1 mouse assessed as protection against 32 mA current-induced seizure treated up to 2 hrs prior to 6-Hz current induction measured at time to peak effect; format: functional; settings: Swiss CD-1, ip
[8] = Retention time of the compound by LC-MS method
Liver = test: Drug level in human liver microsomes treated with 1-{1-[4-(4-Trifluoromethylphenyl)piperazin-1-yl]-3-methoxy-1-oxopropan-2-yl}pyrrolidine-2,5-dione preincubated for 5 mins followed by NADPH addition measured after 2 hrs by LC-MS method; format: ADME, microsome
Mus musculus [9] = test: Anticonvulsant activity in Albino Swiss CD-1 mouse assessed as protection against 6 Hz current-induced seizure at 100 mg/kg, ip pretreated up to 0.5 hrs followed by 6 Hz current induction for 3 secs relative to control; format: functional
Mus musculus [10] = test: Anticonvulsant activity in ip dosed Albino Swiss CD-1 mouse assessed as protection against maximal electroshock-induced seizures pretreated up to 2 hrs followed by 50 Hz current induction for […] measured at time to peak effect; format: functional; settings: Swiss CD-1, ip
Mus musculus [11] = test: Anticonvulsant activity in Albino Swiss CD-1 mouse assessed as inhibition of pentylenetetrazole-induced seizures by measuring time to peak effect at 100 mg/kg, ip administered up to 2 hrs prior to PTZ induction measured for 30 mins; format: functional
Mus musculus [12] = test: Protection index, ratio of TD50 for neurotoxicity in ip dosed Albino Swiss CD-1 mouse to ED50 for ip dosed maximal electroshock induced seizure Albino Swiss CD-1 mouse; summary of the method: as §1

Row | SMILES | Time (Mus musculus [4]) | TD50 at 1 min [5] | Ratio TD50/ED50 (Mus musculus [6]) | ED50 (Mus musculus [7]) | ED50 (Mus musculus [10]) | further results
1 | CN1CC[C@]23c4c5ccc(O)c4O[C@H]2[C@@H](O)C=C[C@H]3[C@H]1C5 | – | – | – | – | – | Activity (Mus musculus [1]): Active
2 | COCC(C(=O)N1CCN(c2cccc(C)c2)CC1)N1C(=O)CCC1=O (stereo not given) | 0.25 h | 213 mg/kg | 4.5 | 47.7 mg/kg | – | Activity (Mus musculus [2]): <=75%; Activity (Mus musculus [3]): <=75%
3 | COCC(C(=O)N1C=CN(c2ccc(C(F)(F)F)cc2)CC1)N1C(=O)CCC1=O (stereo not given) | – | – | – | – | – | Retention time [8]: 6.23 min; Drug metabolism (Liver): Metabolite_Detected
4 | COCC(C(=O)N1CCN(C)CC1)N1C(=O)CCC1=O (stereo not given) | 0.25 h | > 500 mg/kg | >7.3 | 68.2 mg/kg | – | Activity (Mus musculus [3]): <=75%
5 | COCC(C(=O)N1CCN(c2cccc(OC)c2)CC1)N1C(=O)CCC1=O (stereo not given) | 0.25 h | – | – | > 100 mg/kg | – | Activity (Mus musculus [3]): <=75%
6 | O=C(C(CO)N1C(=O)CCC1=O)N1CCN(c2ccc(C(F)(F)F)cc2)CC1 (stereo not given) | – | – | – | – | – | Efficacy (Mus musculus [9]): 50%
7 | COC[C@@H](C(=O)N1CCN(c2ccc(C(F)(F)F)cc2)CC1)N1C(=O)CCC1=O | 0.25 to 0.5 h | 243 to 246 mg/kg | 5 - 6.4 | 37.9 to 49.2 mg/kg | > 120 mg/kg | –
8 | CC[C@@H](C(N)=O)N1CCCC1=O [LEVETIRACETAM] | 1 h | > 500 mg/kg | >33.8 | – | > 500 mg/kg | –
9 | CCC1(C)CC(=O)NC1=O (stereo not given) [ETHOSUXIMIDE] | 0.25 h | 722 mg/kg | 3.2 | 222 mg/kg | > 500 mg/kg | Time (Mus musculus [11]): 0.25 h
10 | O=C(C(CO)N1C(=O)CCC1=O)N1CCN(c2cccc(C(F)(F)F)c2)CC1 (stereo not given) | – | – | – | – | – | Efficacy (Mus musculus [9]): 50%
11 | COC[C@H](C(=O)N1CCN(c2ccc(C(F)(F)F)cc2)CC1)N1C(=O)CCC1=O | 0.25 to 1 h | 167 to 194 mg/kg | 8 - 9.2 | 21.1 to 22.1 mg/kg | 80.9 to 88.9 mg/kg | Ratio TD50/ED50 (Mus musculus [12]): 1.9 - 2.1
